# Legend:
# [1] = test system: Flag-tagged Pho (full-length); test: Anti-Flag affinity purification of full-length Pho-Flag:Sfmbt complexes; type: binding, Drosophila; settings: coimmunoprecipitation, full-length proteins, baculovirus system
# Outline: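 Full-length Pho-Flag with wild-type or mutant Sfmbt expressed and purified in a baculovirus system. Cells lysed by three sonication cycles (30 bursts, 30 sec on ice each). Complexes isolated by anti-Flag affinity purification; bound proteins detected by Western blot with the indicated antibodies.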
# PREs of PcG target genes = test: ChIP of Sfmbt-CTAP proteins at PREs; type: in vivo, Drosophila
# Outline: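 Sfmbt-CTAP transgenes (wild-type, G635K/A638E double mutant, ΔMBT1 truncation) expressed ubiquitously via daughterless-Gal4 in wild-type third instar larvae. Chromatin from imaginal discs and brains; TAP-tagged proteins immunoprecipitated with peroxidase anti-peroxidase via the protein A moiety. Triplicate ChIPs from three independent chromatin preparations per genotype. qPCR read-out given as mean percentage of input precipitated per region, ±SD.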
# endogenous Pho = test: Pull-down of Sfmbt-CTAP proteins from embryo nuclear extracts; type: binding, Drosophila; settings: nuclear extracts of 0- to 12-h-old embryos, IgG sepharose, Western blot
# [2] = test system: Ubx misexpression in Sfmbt^1 homozygous cell clones; test: Genetic rescue assay, repression of Ubx in Sfmbt^1 homozygous clones; type: in vivo, Drosophila; settings: imaginal disc
# [3] = test system: double-stranded Pho DNA-binding site; test: EMSA, DNA binding; design: species or system Drosophila; settings: ^32P end-labeled probe, protein without partner
# Scm = test: Pho:Scm complex formation in vitro; type: binding, Drosophila; settings: Supplemental Fig. S5C
# [4] = test system: Sfmbt 4MBT, Ser633 and Ser673 mutated into proline; test: GST pull-down and SPR, Sfmbt Ser633/Ser673 to proline mutant; type: binding, Drosophila; settings: relative to wild type
# Outline: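 Mutant and wild-type 6xHis-tagged Sfmbt 4MBT expressed in E. coli. GST pull-down: GST-Pho spacer (E. coli, GST column plus gel filtration) on beads with 4MBT, 2 h at 4°C in 50 mM Tris-HCl, 150 mM NaCl, 1 mM DTT; three washes, boiled in Laemmli buffer.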
mobility shift / association with DNA [3],Molecule,coimmunoprecipitation of endogenous Pho (endogenous Pho),repression of Ubx in Sfmbt^1 mutant clones [2],further results
–,Sfmbt^G635K/A638E: full-length Sfmbt with G635K/A638E mutations (protein) MNPSELRMMWMSSQYNSERITLEDAATLLGHPTVGLSVMEDLSAHQPTLDMNPMMSLMGGDFTGQAAATAAALGVQPGTLIATNSNNLYGFAHMGGLQQQLLQQSAAAAVFQNYAEAMDNDVENGMVGMAMEAVVDDDDQVYGQRDNNFDDNGSELEPKQEIINIDDFVMMNEDNNSYDGTDFMTSSDKDISQSSSSCMAQMPGSLGVPGVEHDLLVPLPDGLLHHKLLGTTLVPAMGTLNGNAFGNIMVSTENTSSKQMQRTYSTAKGANSTATTATCSASTSSALRSQRKTRKIEPVNRPGLVLKTPIAYRGNIDPSVIPIQKDGMAVCKRCGAIGVKHTFYTKSRRFCSMACARGELYSLVLNTKMEGDQATTSSPDPGAGSESADLPGDQQQSQSDIELDLHAAHIKNANYRFRITDQSKITQLNSFGEPMSMGGDAAANNVQMAADETIAALNGGAVGDATAPGSTEEGASTPNSYLSAAPTPKALRLFKDIYPQDDLPQIPKYERLPVPCPQMEKIISIRRRMYDPTHSYDWLPRLSKENFNAAPVTCFPHAPGCEVWDNLGVGMKVEVENTDCDSIEVIQPGQTPTSFWVATILEIKGYKALMSYEGFDTDSHDFWVNLCNAEVHSVKWCETRGKPLIPPRTIEHKYKDWKDFLVGRLSGARTLPSNFYNKINDSLQSRFRLGLNLECVDKDRISQVRLATVTKIVGKRLFLRYFDSDDGFWCHEDSPIIHPVGWATTVGHNLAAPQDYLERMLAGREAMIEVHEDDATIELFKMNFTFDEYYSDGKTNSFVEGMKLEAVDPLNLSSICPATVMAVLKFGYMMIRIDSYQPDASGSDWFCYHEKSPCIFPAGFCSVNNISVTPPNGYDSRTFTWEGYLRDTGAVAAGQHLFHRIIPDHGFEVGMSLECADLMDPRLVCVATVARVVGRLLKVHFDGWTDEYDQWLDCESADIYPVGWCVLVNHKLEGPPRVAHQQAPKPAPKPKIQRKRKPKKGAAGGKTPTDNNTQSVKSRTIALKTTPHLPKLSIKLELKPEHHNAAFYENNQPEEEGDEEDPDADGDGDGSTSHISEQSTTQSSSDLIAGSGSGSGSASLVTLATGSNKTNSSATNNKYIPRLADIDSSEPHLELVPDTWNVYDVSQFLRVNDCTAHCDTFSRNKIDGKRLLQLTKDDIMPLLGMKVGPALKISDLIAQLKCKVNPGRARSHKTNKSPFL,–,–,interaction with Flag-tagged Pho [1]: completely failed to interact
–,"Sfmbt^G635K/A638E-CTAP: Sfmbt double point mutant with C-terminal TAP tag, expressed from transgene (protein, left off: TAP tag, C-terminal, kept) MNPSELRMMWMSSQYNSERITLEDAATLLGHPTVGLSVMEDLSAHQPTLDMNPMMSLMGGDFTGQAAATAAALGVQPGTLIATNSNNLYGFAHMGGLQQQLLQQSAAAAVFQNYAEAMDNDVENGMVGMAMEAVVDDDDQVYGQRDNNFDDNGSELEPKQEIINIDDFVMMNEDNNSYDGTDFMTSSDKDISQSSSSCMAQMPGSLGVPGVEHDLLVPLPDGLLHHKLLGTTLVPAMGTLNGNAFGNIMVSTENTSSKQMQRTYSTAKGANSTATTATCSASTSSALRSQRKTRKIEPVNRPGLVLKTPIAYRGNIDPSVIPIQKDGMAVCKRCGAIGVKHTFYTKSRRFCSMACARGELYSLVLNTKMEGDQATTSSPDPGAGSESADLPGDQQQSQSDIELDLHAAHIKNANYRFRITDQSKITQLNSFGEPMSMGGDAAANNVQMAADETIAALNGGAVGDATAPGSTEEGASTPNSYLSAAPTPKALRLFKDIYPQDDLPQIPKYERLPVPCPQMEKIISIRRRMYDPTHSYDWLPRLSKENFNAAPVTCFPHAPGCEVWDNLGVGMKVEVENTDCDSIEVIQPGQTPTSFWVATILEIKGYKALMSYEGFDTDSHDFWVNLCNAEVHSVKWCETRGKPLIPPRTIEHKYKDWKDFLVGRLSGARTLPSNFYNKINDSLQSRFRLGLNLECVDKDRISQVRLATVTKIVGKRLFLRYFDSDDGFWCHEDSPIIHPVGWATTVGHNLAAPQDYLERMLAGREAMIEVHEDDATIELFKMNFTFDEYYSDGKTNSFVEGMKLEAVDPLNLSSICPATVMAVLKFGYMMIRIDSYQPDASGSDWFCYHEKSPCIFPAGFCSVNNISVTPPNGYDSRTFTWEGYLRDTGAVAAGQHLFHRIIPDHGFEVGMSLECADLMDPRLVCVATVARVVGRLLKVHFDGWTDEYDQWLDCESADIYPVGWCVLVNHKLEGPPRVAHQQAPKPAPKPKIQRKRKPKKGAAGGKTPTDNNTQSVKSRTIALKTTPHLPKLSIKLELKPEHHNAAFYENNQPEEEGDEEDPDADGDGDGSTSHISEQSTTQSSSDLIAGSGSGSGSASLVTLATGSNKTNSSATNNKYIPRLADIDSSEPHLELVPDTWNVYDVSQFLRVNDCTAHCDTFSRNKIDGKRLLQLTKDDIMPLLGMKVGPALKISDLIAQLKCKVNPGRARSHKTNKSPFL",only poorly coimmunoprecipitated,severely compromised repressor activity,reduction of ChIP signals at Ubx PREs (PREs of PcG target genes): reduced only twofold to threefold
–,"Sfmbt-CTAP: wild-type Sfmbt with C-terminal tandem affinity purification tag, expressed from transgene (protein, left off: TAP tag, C-terminal, kept) MNPSELRMMWMSSQYNSERITLEDAATLLGHPTVGLSVMEDLSAHQPTLDMNPMMSLMGGDFTGQAAATAAALGVQPGTLIATNSNNLYGFAHMGGLQQQLLQQSAAAAVFQNYAEAMDNDVENGMVGMAMEAVVDDDDQVYGQRDNNFDDNGSELEPKQEIINIDDFVMMNEDNNSYDGTDFMTSSDKDISQSSSSCMAQMPGSLGVPGVEHDLLVPLPDGLLHHKLLGTTLVPAMGTLNGNAFGNIMVSTENTSSKQMQRTYSTAKGANSTATTATCSASTSSALRSQRKTRKIEPVNRPGLVLKTPIAYRGNIDPSVIPIQKDGMAVCKRCGAIGVKHTFYTKSRRFCSMACARGELYSLVLNTKMEGDQATTSSPDPGAGSESADLPGDQQQSQSDIELDLHAAHIKNANYRFRITDQSKITQLNSFGEPMSMGGDAAANNVQMAADETIAALNGGAVGDATAPGSTEEGASTPNSYLSAAPTPKALRLFKDIYPQDDLPQIPKYERLPVPCPQMEKIISIRRRMYDPTHSYDWLPRLSKENFNAAPVTCFPHAPGCEVWDNLGVGMKVEVENTDCDSIEVIQPGQTPTSFWVATILEIKGYKALMSYEGFDTDSHDFWVNLCNAEVHSVGWCATRGKPLIPPRTIEHKYKDWKDFLVGRLSGARTLPSNFYNKINDSLQSRFRLGLNLECVDKDRISQVRLATVTKIVGKRLFLRYFDSDDGFWCHEDSPIIHPVGWATTVGHNLAAPQDYLERMLAGREAMIEVHEDDATIELFKMNFTFDEYYSDGKTNSFVEGMKLEAVDPLNLSSICPATVMAVLKFGYMMIRIDSYQPDASGSDWFCYHEKSPCIFPAGFCSVNNISVTPPNGYDSRTFTWEGYLRDTGAVAAGQHLFHRIIPDHGFEVGMSLECADLMDPRLVCVATVARVVGRLLKVHFDGWTDEYDQWLDCESADIYPVGWCVLVNHKLEGPPRVAHQQAPKPAPKPKIQRKRKPKKGAAGGKTPTDNNTQSVKSRTIALKTTPHLPKLSIKLELKPEHHNAAFYENNQPEEEGDEEDPDADGDGDGSTSHISEQSTTQSSSDLIAGSGSGSGSASLVTLATGSNKTNSSATNNKYIPRLADIDSSEPHLELVPDTWNVYDVSQFLRVNDCTAHCDTFSRNKIDGKRLLQLTKDDIMPLLGMKVGPALKISDLIAQLKCKVNPGRARSHKTNKSPFL",robustly coimmunoprecipitated,rescues repression of Ubx,–
fails to stably associate with DNA,"Sfmbt 4MBT domain: four malignant brain tumor (4MBT) domain of Drosophila Sfmbt (protein, UniProt Q9VK33 532-980, looked up, fragment, 4MBT domain) PTHSYDWLPRLSKENFNAAPVTCFPHAPGCEVWDNLGVGMKVEVENTDCDSIEVIQPGQTPTSFWVATILEIKGYKALMSYEGFDTDSHDFWVNLCNAEVHSVGWCATRGKPLIPPRTIEHKYKDWKDFLVGRLSGARTLPSNFYNKINDSLQSRFRLGLNLECVDKDRISQVRLATVTKIVGKRLFLRYFDSDDGFWCHEDSPIIHPVGWATTVGHNLAAPQDYLERMLAGREAMIEVHEDDATIELFKMNFTFDEYYSDGKTNSFVEGMKLEAVDPLNLSSICPATVMAVLKFGYMMIRIDSYQPDASGSDWFCYHEKSPCIFPAGFCSVNNISVTPPNGYDSRTFTWEGYLRDTGAVAAGQHLFHRIIPDHGFEVGMSLECADLMDPRLVCVATVARVVGRLLKVHFDGWTDEYDQWLDCESADIYPVGWCVLVNHKLEGPPRVAH",–,–,–
induces a mobility shift,"Pho: full-length Drosophila Pleiohomeotic, PRE-binding PcG protein (protein, UniProt Q8ST83 1-520, looked up, full-length) MAYERFGIILQSEQYDEDIGNTKVNQKMNEGNHYDLHRKNAFDRIIHSESKKGDNVINYNIHENDKIKAADNIFSSKLKMNPNMSYEMNINCFKNIGYGENQETSKVLTNSLSNNDINTEESGVVDKNSPFLTLGTTILNSNGKSRRWEQKLVHIKTMEGEFSVTMWASGISDDEYSGSDQIVGASDLLKGKEEFGIDGFTSQQNKEYQKMESKFTNAQTLEMPHPISSVQIMDHLIKERGNLSQENNISERILSKTTLSFEEPILLPDSSSIELVNETAAMTINNHRTLSNHTGNTGDLHALPSSVPFRIGLHEGQVNDCLSTISQSTHQDNTDSTGCGEMNLSEVTVSYTNDKKIACPHKGCNKHFRDSSAMRKHLHTHGPRVHVCAECGKAFVESSKLKRHQLVHTGEKPFQCTFEGCGKRFSLDFNLRTHVRIHTGDRPFVCPFDACNKKFAQSTNLKSHILTHAKAKRNTSISGKSGCSNAESNSQSEDTSANYVKVELQDSVTENHVPFVVYAD",–,–,"stable complex formation with Scm in vitro (Scm): fails to form a stable complex; binding affinity change, Ser633 and Ser673 to proline [4]: twofold decrease in the binding affinity"
